Results: ChEMBL document CHEMBL1123579, “Synthesis and evaluation of mono-, di-, and trifluoroethenyl-GABA derivatives as GABA-T inhibitors” (J Med Chem, 1987)

Tests used:
[1] = tested on: Mus musculus; test: Brain GABA level was measured in mice 6 hour after intraperitoneal administration at a dose of 3.8 mM/ kg.; format: functional
Method in brief: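 Male Swiss Albino mice (20–25 g), housed five per cage under a 12-h light-dark cycle, were given drug ip as an aqueous solution. They were decapitated 6 h later and brains split sagittally and frozen. Half-brain was homogenized in 10 mL 0.2 N HClO4, and supernatant GABA was measured by automatic amino acid analyzer. Values are mean ± SEM of five animals (controls: 15, different days); Student's t test.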

[2] = Dissociation constant pKa was reported.; format: physicochemical
[3] = tested on: Mus musculus; test: In vivo brain GABA-T activity was measured in mice 6 hour after intraperitoneal administration at a dose of 3.8 mM / kg.; format: functional
Method in brief: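 Male Swiss Albino mice (20–25 g) got an ip aqueous dose and were decapitated 6 h later. Brains were split sagittally and frozen. Half-brain was homogenized in 9 volumes of 10 mM KH2PO4 pH 6.8 with 0.1 mM pyridoxal phosphate, 1 mM EDTA, 0.1 mM glutathione, 0.13% Triton X-100 and 20% glycerol for GABA-T activity. Values are mean ± SEM, n = 5 (controls 15); Student's t test.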

[4] = tested on: Mus musculus; test: In vivo brain GABA-T activity was measured in mice 6 hour after intraperitoneal administration at a dose of 1.9 mM / kg.; format: functional
Method in brief: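 Male Swiss Albino mice (20–25 g) received drug ip as aqueous solution and were decapitated 6 h later. Half-brain was frozen, then homogenized in 9 volumes of 10 mM KH2PO4 pH 6.8 with 0.1 mM pyridoxal phosphate, 1 mM EDTA, 0.1 mM glutathione, 0.13% Triton X-100 and 20% glycerol for GABA-T activity. Mean ± SEM, n = 5; control n = 15; Student's t test.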

[5] = tested on: Mus musculus; test: Brain GABA level was measured in mice 6 hour after intraperitoneal administration at a dose of 1.9 mM/ kg.; format: functional
Method in brief: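 Male Swiss Albino mice (20–25 g), housed five per cage with free food and water on a 12-h light cycle, received drug ip as aqueous solution and were decapitated 6 h later. Half-brain homogenized in 10 mL 0.2 N HClO4, and supernatant GABA measured on an automatic amino acid analyzer. Mean ± SEM of five animals; control n = 15 pooled across days; Student's t test.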

| Compound | Activity [1] [µM/g] | pKa [2] | Activity [3] [mM/h] | Activity [4] [mM/h] | Activity [5] [µM/g] |
| --- | --- | --- | --- | --- | --- |
| NC(CCC(=O)O)C(F)=C(F)F (stereo unspecified) | 2.7 | 7.87 | 69.4 | – | – |
| C=C(F)C(N)CCC(=O)O (stereo unspecified) | – | 8.32 | – | 59.7 | 3.6 |
| C#CC(N)CCC(=O)O (stereo unspecified) | – | 8.2 | – | – | – |
| NC(C=C(F)F)CCC(=O)O (stereo unspecified) | – | 9.32 | – | 42.4 | 2.8 |
| NC(/C=C\F)CCC(=O)O (stereo unspecified) | – | 9.35 | – | 38.3 | 9.8 |
| C=CC(N)CCC(=O)O (stereo unspecified) [VIGABATRIN] | – | 9.5 | – | 29.3 | 9.1 |
